The list is not random: actives were taken first. Their share in the collection is about 3%.
TRPC4 act = TRPC4 (mouse) channel activation; Q9QUQ5; HEK293 TRPC4beta/mu-opioid, Fluo4 calcium fluorescence; hits give high values; B-score at 10 µM; 0.49% of 310,000 active;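 active means B-score above 5 SD of library B-scores, and initial fluorescence ratio not above library mean plus 5 SD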;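 further: positive B-score marks a calcium rise read as TRPC4 activation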
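System: HEK293 cells stably co-expressing mouse TRPC4beta and mu-opioid receptor; Schedule: Fluo4 dye loading 45 min at room temperature, 110 s recording; Detection: Fluo4 fluorescence, kinetic; Evaluation: B-scored integrated calcium fluorescence ratio; Controls: buffer (low) and maximal DAMGO (high).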
Kir21 block = Kir2.1 (mouse) channel inhibition. P35561. HEK293-Kir2.1, FluxOR thallium flux fluorescence; hits give low values. B-score at 10 µM. 0.85% of 310,000 active;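 active means fluorescence ratio B-score at or below minus 3 SD of library scores, with starting-brightness B-score within 2 SD, cut at about -4.2 in these data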;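 further: channel flux triggered by added potassium and thallium sulfate stimulus; B-score of peak minus minimum fluorescence over baseline after thallium stimulus; more negative B-score means stronger Kir2.1 block with less thallium influx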
TRPC6 act = mouse TRPC6 channel activation; B-score at 10 µM; HEK293-TRPC6 membrane potential dye fluorescence; hits give high values; 0.13% of 310,000 active; Q61143;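 active means B-score of the integrated fluorescence ratio above library mean plus 3 SD, and starting fluorescence ratio within library mean plus 5 SD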;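 further: higher score means more depolarization so channel activation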
TRPC4 PAM = allosterically enhances the mouse TRPC4 cation channel | HEK293 TRPC4beta/mu-opioid, DAMGO EC20, Fluo-4 Ca2+ flux; hits give high values | B-score at 10 µM | 0.42% of 310,000 active | AID 2227 | Q9QUQ5;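 active means B-score of calcium response area above 5 SD of library B-scores, with initial fluorescence ratio within 5 SD of library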;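 further: B-score of integrated fluorescence ratio over time as area under calcium response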
TRPC6 inhibitor = mouse TRPC6 channel inhibition; Q61143; HEK293-TRPC6, membrane potential dye, ACh-evoked depolarization; hits give low values; B-score at 10 µM; 1.1% of 310,000 active; AID 2553;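 active means B-score under library mean minus 3 SD, initial fluorescence not abnormally high, positive integrated signal ratio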;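 further: B-score derived from integrated fluorescence ratio over the kinetic read; more negative B-score means stronger inhibition of depolarization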
TRPC4 inh = TRPC4 (mouse) channel inhibition; Q9QUQ5; HEK293 TRPC4beta/mu-opioid, DAMGO-evoked Fluo4 calcium flux; hits give low values; B-score at 10 µM; 0.39% of 300,000 active; AID 2247;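 active means B-score over 3 SD under the library average, no early fluorescence shift, positive overall ratio signal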
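Assay system: Stable TRPC4beta/mu-opioid receptor HEK293 cells | Reagent: DAMGO in two steps, submaximal then maximal | Compound dosing: Single concentration per test compound | Signal: Fluo4 Ca2+ flux fluorescence | Evaluation: Per-well B score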
Starred values were filed as active, the others as inactive.

Screening C#Cc1ccc(CN2CCN(CCc3ccccc3)C(CCO)C2)cc1 (stereo unspecified) returned TRPC4 act 43*, Kir21 block 0.42, TRPC6 act inactive, TRPC4 PAM inactive, TRPC6 inhibitor inactive and TRPC4 inh inactive.
COC(=O)C1CC(Cl)CN1c1ncc(C(F)(F)F)cc1Cl (stereo unspecified) was read as TRPC4 act inactive, Kir21 block -1.9, TRPC6 act inactive, TRPC4 PAM 11*, TRPC6 inhibitor inactive and TRPC4 inh inactive.
For COc1ccc(Br)cc1S(=O)(=O)N1CCOCC1 the results were TRPC4 act inactive, Kir21 block 0.05, TRPC6 act inactive, TRPC4 PAM inactive, TRPC6 inhibitor inactive and TRPC4 inh inactive.
CCCN(CCC)CCNC(=O)c1cc2c(=O)n(C)c3ccccc3c2n1C was read as TRPC4 act inactive, Kir21 block 1.6, TRPC6 act inactive, TRPC4 PAM 13*, TRPC6 inhibitor inactive and TRPC4 inh inactive.
COc1ccc(C(=O)c2c3ccccc3[n+]([O-])n2CCCN)cc1 was read as TRPC4 act inactive, Kir21 block -0.01, TRPC6 act inactive, TRPC4 PAM inactive, TRPC6 inhibitor inactive and TRPC4 inh inactive.
`CCCCNCc1cc(Br)c(OCc2cccs2)c(OC)c1` gave TRPC4 act inactive, Kir21 block -12*, TRPC6 act inactive, TRPC4 PAM inactive, TRPC6 inhibitor inactive and TRPC4 inh inactive.
For COc1ccc(NC(=O)CS(=O)CC(=O)Nc2cccnc2)cc1 (stereo unspecified) the results were TRPC4 act inactive, Kir21 block 1.3, TRPC6 act inactive, TRPC4 PAM inactive, TRPC6 inhibitor inactive and TRPC4 inh inactive.
COc1ccc(OC)c(Nc2cc(-c3ccccc3)nc(N)n2)c1 was read as TRPC4 act inactive, Kir21 block 0.01, TRPC6 act inactive, TRPC4 PAM inactive, TRPC6 inhibitor -5.4* and TRPC4 inh -7*.
`O=C1CC(NS(=O)(=O)c2cccs2)CN1c1ccccc1` (stereo unspecified) gave TRPC4 act inactive, Kir21 block 0.4, TRPC6 act inactive, TRPC4 PAM 18*, TRPC6 inhibitor inactive and TRPC4 inh inactive.
CCC(=O)Nc1nc2ccccc2n1CCN(CC)CC was read as TRPC4 act inactive, Kir21 block -0.33, TRPC6 act inactive, TRPC4 PAM 11*, TRPC6 inhibitor inactive and TRPC4 inh inactive.
`COc1cccc(-c2nnn(CC(=O)N(CC(C)C)C3CCS(=O)(=O)C3)n2)c1` (stereo unspecified) gave TRPC4 act inactive, Kir21 block -0.46, TRPC6 act inactive, TRPC4 PAM inactive, TRPC6 inhibitor inactive and TRPC4 inh inactive.
`Cc1ccc(NC2(C#N)C(=O)Nc3ccccc32)cc1C` (stereo unspecified) gave TRPC4 act inactive, Kir21 block 2.5, TRPC6 act inactive, TRPC4 PAM inactive, TRPC6 inhibitor inactive and TRPC4 inh inactive.
Screening CCOc1ccc(N=C2NC(=O)SC2CC(=O)OC)cc1 (stereo unspecified) returned TRPC4 act inactive, Kir21 block 0.64, TRPC6 act inactive, TRPC4 PAM inactive, TRPC6 inhibitor inactive and TRPC4 inh inactive.
Screening CC1CCc2sc3ncnc(N4CCOCC4)c3c2C1 (stereo unspecified) returned TRPC4 act inactive, Kir21 block -1.1, TRPC6 act inactive, TRPC4 PAM inactive, TRPC6 inhibitor inactive and TRPC4 inh -6*.
CCCc1nnc(SCC(=O)Nc2ccc(NC(C)=O)cc2)n1-n1cccc1 was read as TRPC4 act inactive, Kir21 block 2.3, TRPC6 act inactive, TRPC4 PAM inactive, TRPC6 inhibitor inactive and TRPC4 inh inactive.
For NC(=O)c1nsc(C(=O)N(Cc2ccco2)C(C(=O)NCc2ccc(F)cc2)c2ccc(O)cc2)c1N (stereo unspecified) the results were TRPC4 act inactive, Kir21 block -1.6, TRPC6 act inactive, TRPC4 PAM inactive, TRPC6 inhibitor inactive and TRPC4 inh -6*.
`COc1cccc(NC(=O)c2nc(S(C)(=O)=O)ncc2Cl)c1` gave TRPC4 act inactive, Kir21 block -6.3*, TRPC6 act inactive, TRPC4 PAM inactive, TRPC6 inhibitor inactive and TRPC4 inh inactive.
N#Cc1ccc(N2CCCNCC2)nc1 was read as TRPC4 act 44*, Kir21 block 0.04, TRPC6 act inactive, TRPC4 PAM inactive, TRPC6 inhibitor inactive and TRPC4 inh inactive.
For COc1cc(CC(=O)OCc2cccc([N+](=O)[O-])c2)cc(OC)c1OC the results were TRPC4 act inactive, Kir21 block -0.99, TRPC6 act inactive, TRPC4 PAM inactive, TRPC6 inhibitor inactive and TRPC4 inh inactive.
O=C(Cc1ccccc1[N+](=O)[O-])OCc1cccc([N+](=O)[O-])c1 was read as TRPC4 act inactive, Kir21 block 1.1, TRPC6 act inactive, TRPC4 PAM inactive, TRPC6 inhibitor inactive and TRPC4 inh -6*.
Screening CC(Sc1ccc(Cl)cc1)C(=O)Nc1ccccc1-c1ccccc1 (stereo unspecified) returned TRPC4 act inactive, Kir21 block -2.3, TRPC6 act inactive, TRPC4 PAM inactive, TRPC6 inhibitor inactive and TRPC4 inh inactive.
Screening O=C(NC1CCCCC1)c1cc(N2C(=O)CCC2=O)ccc1Cl returned TRPC4 act inactive, Kir21 block -0.53, TRPC6 act inactive, TRPC4 PAM inactive, TRPC6 inhibitor inactive and TRPC4 inh inactive.
For OC(CNC1CCCC1)COc1ccc(-c2ccccc2)cc1 (stereo unspecified) the results were TRPC4 act inactive, Kir21 block -3.1, TRPC6 act inactive, TRPC4 PAM inactive, TRPC6 inhibitor inactive and TRPC4 inh inactive.
For Nc1c(Cl)c(Cl)nc(C(=O)OCC(=O)NC2CCCCC2)c1Cl the results were TRPC4 act inactive, Kir21 block -1.9, TRPC6 act inactive, TRPC4 PAM inactive, TRPC6 inhibitor inactive and TRPC4 inh inactive.
Screening COc1cc(C)c(S(=O)(=O)N2CCCC2)cc1C(C)C returned TRPC4 act inactive, Kir21 block -4.4*, TRPC6 act inactive, TRPC4 PAM inactive, TRPC6 inhibitor inactive and TRPC4 inh inactive.
For CN(C)CCOc1ccc2ccccc2c1 the results were TRPC4 act inactive, Kir21 block 0.59, TRPC6 act inactive, TRPC4 PAM 16*, TRPC6 inhibitor inactive and TRPC4 inh inactive.

Screening results as filed in PubChem BioAssay.
